In ChEMBL document CHEMBL1144780, “Synthesis and SAR of new pyrrolo[2,1-f][1,2,4]triazines as potent p38 alpha MAP kinase inhibitors” (Bioorg Med Chem Lett, 2008):

What was measured:
[1] = molecular target: Mitogen-activated protein kinase 14 (Homo sapiens, UniProt Q16539); experiment: Inhibition of p38alpha
Mus musculus = experiment: Inhibition of LPS-induced TNFalpha production in BALB/c mouse at 10 mg/kg, po relative to control; type: functional
Outline: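 Female BALB/c mice, 6–8 weeks old, n = 8 per group, given 10 mg/kg by oral gavage in PEG 300; vehicle controls received PEG300 alone. LPS (E. coli O111:B4, 50 µg/kg) given ip 30 min after dosing. Blood taken 90 min after LPS and serum TNF-α measured by ELISA. Inhibition relative to vehicle, means SD, ANOVA.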

PBMC = experiment: Inhibition of LPS-stimulated TNFalpha production in human PBMCs; type: functional, cell-based
Outline: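 PBMCs from heparinized healthy-volunteer blood isolated by Ficoll-Hypaque and resuspended at 5 × 10⁶/mL in RPMI with 10% FBS. Cells preincubated with compound for 5 min at rt, then stimulated with LPS (200 ng/mL stock) for 6 h at 37 °C. TNF-α in medium measured by ELISA. IC50 derived by linear regression.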

Mitogen-activated protein kinase 14, sequence (Q16539 whole entry): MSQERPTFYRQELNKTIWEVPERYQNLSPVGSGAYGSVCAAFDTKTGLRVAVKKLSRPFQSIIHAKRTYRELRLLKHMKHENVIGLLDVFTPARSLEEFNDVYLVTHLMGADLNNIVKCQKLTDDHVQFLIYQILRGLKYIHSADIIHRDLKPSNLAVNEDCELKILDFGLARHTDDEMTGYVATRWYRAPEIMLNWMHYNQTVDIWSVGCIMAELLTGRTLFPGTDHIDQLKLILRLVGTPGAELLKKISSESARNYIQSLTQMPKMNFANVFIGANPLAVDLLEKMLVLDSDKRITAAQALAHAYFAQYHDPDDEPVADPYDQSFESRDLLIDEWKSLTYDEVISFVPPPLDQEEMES

| SMILES | IC50 [1] [µM] | Ki [1] [µM] | inhibition in vivo at 10 mg/kg (Mus musculus) [%] | IC50 (PBMC) [µM] |
| --- | --- | --- | --- | --- |
| Cc1ccc(NC(=O)c2ccnc(N3CCOCC3)c2)cc1Nc1ncnn2cc(C(=O)N[C@@H](C)c3ccccc3)c(C)c12 | – | – | 89 | 0.043 |
| Cc1ccc(NC(=O)c2ccc(C#N)cc2)cc1Nc1ncnn2cc(C(=O)N[C@@H](C)c3ccccc3)c(C)c12 | – | 0.0034 | – | 0.011 |
| Cc1ccc(NC(=O)c2c(Cl)cccc2Cl)cc1Nc1ncnn2cc(C(=O)N[C@@H](C)c3ccccc3)c(C)c12 | > 1 | – | – | – |
| CCOC(=O)c1cn2ncnc(Nc3cc(NC(=O)c4cc(F)cc(N5CCOCC5)c4)ccc3C)c2c1C | 0.002 | – | – | 0.004 |
| Cc1ccc(NC(=O)c2cc(F)cc(N3CCOCC3)c2)cc1Nc1ncnn2cc(C(N)=O)c(C)c12 | 0.003 | – | – | 0.019 |
| Cc1ccc(NC(=O)c2cc(F)cc(N3CCOCC3)c2)cc1Nc1ncnn2cc(C(=O)O)c(C)c12 | 0.001 | – | – | > 1 |
| Cc1ccc(NC(=O)c2ccccc2)cc1Nc1ncnn2cc(C(=O)N[C@@H](C)c3ccccc3)c(C)c12 | 0.019 | – | – | 0.052 |
| Cc1ccc(NC(=O)c2cc(F)cc(N3CCOCC3)c2)cc1Nc1ncnn2cc(C(=O)N[C@@H](C)c3ccccc3)c(C)c12 | – | 0.00054 | – | 0.002 |
| COC[C@H](C)NC(=O)c1cn2ncnc(Nc3cc(NC(=O)c4ccc(C#N)cc4)ccc3C)c2c1C | – | – | – | 0.065 |
| Cc1ccc(NC(=O)c2cc(F)cc(N3CCOCC3)c2)cc1Nc1ncnn2ccc(C)c12 | 0.027 | – | – | 0.098 |
| Cc1ccc(C(=O)Nc2ccc(C)c(Nc3ncnn4cc(C(=O)N[C@@H](C)c5ccccc5)c(C)c34)c2)cc1 | 0.013 | – | – | 0.313 |
| Cc1ccc(NC(=O)c2cc(C(F)(F)F)cc(C(F)(F)F)c2)cc1Nc1ncnn2cc(C(=O)N[C@@H](C)c3ccccc3)c(C)c12 | > 1 | – | – | – |
| Cc1cccc(C(=O)Nc2ccc(C)c(Nc3ncnn4cc(C(=O)N[C@@H](C)c5ccccc5)c(C)c34)c2)c1 | 0.094 | – | – | 0.259 |
| Cc1ccc(NC(=O)c2cccc(C(F)(F)F)c2)cc1Nc1ncnn2cc(C(=O)N[C@@H](C)c3ccccc3)c(C)c12 | 0.032 | – | – | 0.072 |
| Cc1ccc(NC(=O)c2cccc(N3CCOCC3)c2)cc1Nc1ncnn2cc(C(=O)N[C@@H](C)c3ccccc3)c(C)c12 | – | – | 87 | 0.029 |
| Cc1ccc(NC(=O)c2ccncc2)cc1Nc1ncnn2cc(C(=O)N[C@@H](C)c3ccccc3)c(C)c12 | 0.014 | – | – | 0.117 |
| Cc1ccc(NC(=O)c2cc(F)cc(N3CCOCC3)c2)cc1Nc1ncnn2cc(C(=O)N[C@H](C)c3ccccc3)c(C)c12 | 0.023 | – | – | 0.048 |
| COC[C@H](C)NC(=O)c1cn2ncnc(Nc3cc(NC(=O)c4cc(F)cc(N5CCOCC5)c4)ccc3C)c2c1C (stereo in doubt; 16) | 0.002 | – | – | – |
| COC[C@H](C)NC(=O)c1cn2ncnc(Nc3cc(NC(=O)c4cc(F)cc(N5CCOCC5)c4)ccc3C)c2c1C (stereo in doubt; 39) | 0.002 | – | – | 0.007 |

More lines, main results first:

| IC50 [1] [µM] | Ki [1] [µM] | SMILES | inhibition in vivo at 10 mg/kg (Mus musculus) [%] | IC50 (PBMC) [µM] |
| --- | --- | --- | --- | --- |
| 0.924 | – | CCNC(=O)c1cn2ncnc(Nc3cc(NC(=O)c4cccc(N5CCN(C)CC5)c4)ccc3C)c2c1C | – | – |
| – | 0.00098 | CCNC(=O)c1cn2ncnc(Nc3cc(NC(=O)c4cccc(N5CCOCC5)c4)ccc3C)c2c1C | 84 | 0.045 |
| 0.01 | – | Cc1ccc(NC(=O)c2cc(F)cc(N3CCOCC3)c2)cc1Nc1ncnn2cc(C(=O)NCCN(C)C)c(C)c12 | – | 0.018 |
| 0.063 | – | Cc1ccc(NC(=O)c2cc(F)cc(N3CCOCC3)c2)cc1Nc1ncnn2cc(C(=O)N(C)C)c(C)c12 | – | 0.212 |
| 0.004 | – | CNC(=O)c1cn2ncnc(Nc3cc(NC(=O)c4cc(F)cc(N5CCOCC5)c4)ccc3C)c2c1C | – | 0.014 |
| 0.023 | – | CCNC(=O)c1cn2ncnc(Nc3cc(NC(=O)c4ccc(C#N)cc4)ccc3C)c2c1C | – | 0.046 |
| 0.005 | – | Cc1ccc(NC(=O)c2cc(F)cc(N3CCOCC3)c2)cc1Nc1ncnn2cc(C(=O)NC(C)C)c(C)c12 | – | 0.006 |
| – | 0.00042 | CCNC(=O)c1cn2ncnc(Nc3cc(NC(=O)c4cc(F)cc(N5CCOCC5)c4)ccc3C)c2c1C | – | 0.002 |
| 0.002 | – | CCNC(=O)c1cn2ncnc(Nc3cc(NC(=O)c4ccnc(N5CCOCC5)c4)ccc3C)c2c1C | – | 0.287 |
| 0.016 | – | CCNC(=O)c1cn2ncnc(Nc3cc(NC(=O)c4cccc(N5CCCC5=O)c4)ccc3C)c2c1C | – | 0.633 |
| 0.007 | – | CCNC(=O)c1cn2ncnc(Nc3cc(NC(=O)c4cccc(-n5ccnc5)c4)ccc3C)c2c1C | – | 0.126 |
| 0.012 | – | COC[C@H](C)NC(=O)c1cn2ncnc(Nc3cc(NC(=O)c4cccc(N5CCOCC5)c4)ccc3C)c2c1C | – | 0.029 |
| 0.123 | – | CCNC(=O)c1cn2ncnc(Nc3cc(NC(=O)c4cccc(-n5cccn5)c4)ccc3C)c2c1C | – | – |
| 0.005 | – | CCCNC(=O)c1cn2ncnc(Nc3cc(NC(=O)c4cc(F)cc(N5CCOCC5)c4)ccc3C)c2c1C | – | 0.004 |
